# According to ChEMBL document CHEMBL1148341, “Selective inhibition of Trypanosoma brucei 6-phosphogluconate dehydrogenase by high-energy intermediate and transition-state analogues” (J Med Chem, 2004):
# How the values were obtained:
# [1] = test system: Trypanosoma brucei; assay: In vitro antiparasitic activity was determined against Trypanosoma brucei; format: functional, organism-based
# [2] = test system: Trypanosoma cruzi; assay: In vitro antiparasitic activity was determined against Trypanosoma cruzi; format: functional, organism-based
# In short: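 L-6 rat myoblasts (2000 cells/well, RPMI 1640, 10% FBS, 2 mM L-glutamine) infected after 24 h with 5000 T. cruzi Tulahuen C2C4 LacZ trypomastigotes plus serial drug dilutions; 4 days at 37 °C, 5% CO2. MIC read microscopically; for IC50, CPRG/Nonidet added, colour read at 540 nm after 2–4 h, IC50 from sigmoidal curve.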
# [3] = test system: Plasmodium falciparum; assay: In vitro antiparasitic activity against Plasmodium falciparum; format: functional, organism-based
# [4] = test system: Leishmania donovani; assay: In vitro antiparasitic activity was determined against Leishmania donovani; format: functional, organism-based
# In short: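 Mouse peritoneal macrophages in RPMI 1640 with 10% heat-inactivated FBS, infected after 24 h with L. donovani amastigotes (3:1 amastigotes to macrophages); free amastigotes removed at 4 h. Next day, drug dilutions added; 96 h at 37 °C, 5% CO2. Slides methanol-fixed and Giemsa-stained; infected vs noninfected macrophages counted microscopically as % of control; IC50 by linear regression.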
# [5] = test system: L6; assay: In vitro cytotoxic activity was determined against L6 cells; format: functional, cell-based, Rattus norvegicus
# [6] = test system: L6; assay: In vitro cytotoxic activity against L6 cells; format: functional, cell-based; details: Rattus norvegicus
# [7] = target: 6-phosphogluconate dehydrogenase (Ovis aries) (UniProt P00349); assay: Inhibition constant against 6-phosphogluconate dehydrogenase of sheep liver; NI denotes no inhibition
# Chain of 6-phosphogluconate dehydrogenase (Ovis aries) (P00349 whole entry, looked up): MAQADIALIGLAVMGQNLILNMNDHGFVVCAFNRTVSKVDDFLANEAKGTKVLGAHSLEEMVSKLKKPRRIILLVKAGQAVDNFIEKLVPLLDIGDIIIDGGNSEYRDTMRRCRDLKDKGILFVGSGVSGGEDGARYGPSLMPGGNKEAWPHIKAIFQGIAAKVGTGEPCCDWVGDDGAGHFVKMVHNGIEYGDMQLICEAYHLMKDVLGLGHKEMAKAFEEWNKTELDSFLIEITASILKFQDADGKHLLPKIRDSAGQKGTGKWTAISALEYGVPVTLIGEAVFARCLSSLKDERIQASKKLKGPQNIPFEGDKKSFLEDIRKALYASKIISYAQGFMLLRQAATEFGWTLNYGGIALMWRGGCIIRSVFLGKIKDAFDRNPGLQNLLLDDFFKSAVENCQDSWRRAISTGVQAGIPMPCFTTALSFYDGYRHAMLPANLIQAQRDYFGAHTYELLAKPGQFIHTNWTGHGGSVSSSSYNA
# [8] = target: 6-phosphogluconate dehydrogenase (Trypanosoma brucei) (UniProt P31072); assay: Inhibition constant against 6-phosphogluconate dehydrogenase of Trypanosoma brucei expressed in Escherichia coli; NI denotes no inhibition
# Chain of 6-phosphogluconate dehydrogenase (Trypanosoma brucei) (P31072 whole entry, looked up): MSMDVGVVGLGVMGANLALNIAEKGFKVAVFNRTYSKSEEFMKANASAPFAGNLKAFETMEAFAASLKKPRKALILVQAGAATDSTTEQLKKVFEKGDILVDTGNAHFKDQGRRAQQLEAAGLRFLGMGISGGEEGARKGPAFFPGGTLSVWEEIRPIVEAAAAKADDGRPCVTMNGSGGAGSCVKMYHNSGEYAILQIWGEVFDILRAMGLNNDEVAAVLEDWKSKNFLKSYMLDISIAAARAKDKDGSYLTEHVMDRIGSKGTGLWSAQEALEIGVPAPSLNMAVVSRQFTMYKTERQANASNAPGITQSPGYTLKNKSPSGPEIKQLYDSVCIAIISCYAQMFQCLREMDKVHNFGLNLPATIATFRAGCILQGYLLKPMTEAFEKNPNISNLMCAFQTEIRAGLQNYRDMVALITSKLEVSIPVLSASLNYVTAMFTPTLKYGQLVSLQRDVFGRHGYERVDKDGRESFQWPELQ
IC50 [1] [µM],IC50 [2] [µM],IC50 [3] [µM],IC50 [4] [µM],Ki [7],Ki [8],SMILES,IC50 [5],IC50 [6] [µM]
49,> 143,> 80,> 48,,,CC(=O)O[C@H](COP(=O)(OCc1ccccc1)OCc1ccccc1)[C@@H](OC(C)=O)C(=O)N(OCc1ccccc1)C(C)=O,,
113,> 315,78,> 105,,,O=C1OC[C@@H](OC2CCCO2)[C@H]1OC1CCCO1 (stereo partly drawn),,
,,,,,,O=C1OC[C@@H](O)[C@H]1O,Not Active,
> 304,215,> 169,> 101,,,CC1(C)OC[C@H](CSCC(=O)OCc2ccccc2)O1,,
61,> 282,~157,> 94,,,O=C(NO)[C@H](OC1CCCO1)[C@@H](CCO)OC1CCCO1 (stereo partly drawn),,
229,> 285,> 159,,,,CC(=O)O[C@H](COP(=O)(O)O)[C@@H](OC(C)=O)C(=O)NO,,> 285
130,> 179,> 100,33,,,O=C(NOCc1ccccc1)[C@H](O)[C@H](O)COP(=O)(OCc1ccccc1)OCc1ccccc1,,
82,> 169,> 94,> 56,Not Active,Not Active,O=C(C[S+]([O-])C[C@H](O)COP(=O)(OCc1ccccc1)OCc1ccccc1)OCc1ccccc1 (stereo partly drawn),,
212,131,> 196,,,,CC1(C)O[C@H](COP(=O)(O)O)[C@H](C(N)=O)O1,,> 220
> 389,> 389,> 216,> 130,,,O=C(NO)[C@H](O)[C@H](O)COP(=O)(O)O,,269
60,> 154,> 85,> 17,Not Active,Not Active,CC(=O)O[C@H](COP(=O)(OCc1ccccc1)OCc1ccccc1)[C@@H](OC(C)=O)C(=O)NOCc1ccccc1,,
73,82,7,,Not Active,Not Active,O=C(C[S+]([O-])C[C@@H](COP(=O)(OCc1ccccc1)OCc1ccccc1)OC1CCCO1)OCc1ccccc1 (stereo partly drawn),,91
113,> 296,> 164,> 99,,,CC(=O)O[C@H](COP(=O)(O)O)C[S+]([O-])CC(=O)O (stereo partly drawn),Not Active,
244,> 343,> 191,,,,O=C(O)C[S+]([O-])C[C@H](O)COP(=O)(O)O (stereo partly drawn),,343
116,290,18,> 199,,,O=C(NO)[C@H](O)[C@H](O)CO,,
126,> 166,> 92,> 55,,,CC1(C)O[C@H](COP(=O)(OCc2ccccc2)OCc2ccccc2)[C@H](C(=O)NOCc2ccccc2)O1,,
3.5,> 32,53,30,,,CC1(C)O[C@H](CO)[C@H](C(=O)NOCc2ccccc2)O1,,37
137,> 161,62,28,,,CC(=O)O[C@H](COP(=O)(OCc1ccccc1)OCc1ccccc1)CSCC(=O)OCc1ccccc1,,
277,> 418,> 232,> 139,,,NC(=O)[C@H](O)[C@H](O)COP(=O)(O)O,,> 418
> 332,> 332,> 184,> 111,,,CC1(C)O[C@H](COP(=O)(O)O)[C@H](C(=O)NO)O1,,> 332
75,212,> 195,> 117,,,O=C(CSC[C@H](O)CO)OCc1ccccc1,,
36,> 157,18,27,Not Active,Not Active,CC(=O)O[C@H](COP(=O)(OCc1ccccc1)OCc1ccccc1)C[S+]([O-])CC(=O)OCc1ccccc1 (stereo partly drawn),,60
47,124,65,23,,,O=C(CSC[C@H](O)COP(=O)(OCc1ccccc1)OCc1ccccc1)OCc1ccccc1,,

SMILES,IC50 [1] [µM],IC50 [2] [µM],IC50 [3] [µM],IC50 [4] [µM],Ki [7],Ki [8],IC50 [5],IC50 [6] [µM]
CC1(C)O[C@@H]2COC(=O)[C@@H]2O1,262,> 569,> 316,> 190,,,Not Active,
